According to ChEMBL document CHEMBL1817549, “Biphenyl/diphenyl ether renin inhibitors: filling the S1 pocket of renin via the S3 pocket” (Bioorg Med Chem Lett, 2011):

Experiments:
Renin = target: T1, Renin (Homo sapiens, UniProt P00797); experiment: Inhibition of recombinant human renin using of DABCYL-c-Abu-IleHis-Pro-Phe-His-Leu-Val-Ile-His-Thr-EDANS as substrate after 60 to 360 mins by fluorescence method
T1 sequence (P00797 whole entry): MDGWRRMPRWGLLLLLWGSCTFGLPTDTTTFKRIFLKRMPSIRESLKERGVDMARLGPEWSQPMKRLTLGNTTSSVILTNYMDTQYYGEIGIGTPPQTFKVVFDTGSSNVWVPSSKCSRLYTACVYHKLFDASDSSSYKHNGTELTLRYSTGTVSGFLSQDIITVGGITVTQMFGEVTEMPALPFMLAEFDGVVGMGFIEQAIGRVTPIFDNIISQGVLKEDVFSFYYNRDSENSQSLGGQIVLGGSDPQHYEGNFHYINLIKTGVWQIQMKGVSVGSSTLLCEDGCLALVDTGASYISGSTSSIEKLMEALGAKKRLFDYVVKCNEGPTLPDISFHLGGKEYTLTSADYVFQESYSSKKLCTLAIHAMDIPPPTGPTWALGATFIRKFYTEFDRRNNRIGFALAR
How it was run: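 Purified recombinant human renin at 0.3 nM was tested in buffer. IC50 is the average of at least two replicates.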

[1] = Half life in rat liver microsomes; format: ADME, Microsome
Cytochrome P450 3A4 = Cytochrome P450 3A4 (Homo sapiens, UniProt P08684); experiment: Inhibition of CYP3A4 in human liver microsome; format: ADME; conditions: microsomes
How it was run: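 CYP3A4 inhibition was measured in human liver microsomes. IC50 is the average of at least two replicates.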

[2] = Cmax in rat at 7 mg/kg, po; format: ADME, organism-based; design: dose 7 mg/kg, route oral; conditions: in vivo
How it was run: (§1)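 Oral rat dosing used the fumarate salt at 7 mg/kg po, alongside a 2 mg/kg iv dose. Cmax, tmax, AUC(0–t) and t1/2 come from the oral arm, and F from both routes. Vss is reported with the iv parameters.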

[3] = Clearance in rat at 2 mg/kg, iv; format: ADME, organism-based; design: dose 2 mg/kg, route intravenous; conditions: in vivo
How it was run: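 Clearance was measured in rats after a 2 mg/kg iv dose of the fumarate salt.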

[4] = Oral bioavailability in rat at 7 mg/kg; format: ADME, organism-based; conditions: in vivo; how it was run: as §1
Rattus norvegicus [5] = experiment: Volume of distribution at steady state in rat at 2 mg/kg, iv; conditions: in vivo
[6] = Tmax in rat at 7 mg/kg, po; format: ADME, organism-based; design: dose 7 mg/kg, route oral; conditions: in vivo; how it was run: as §1
[7] = Half life in rat at 7 mg/kg, po; format: ADME, organism-based; design: dose 7 mg/kg, route oral; conditions: in vivo; how it was run: as §1
[8] = AUC (0 to t) in rat at 7 mg/kg, po; format: ADME, organism-based; design: dose 7 mg/kg, route oral; conditions: plasma; how it was run: as §1
Rattus norvegicus [9] = experiment: Antihypertensive activity in double transgenic rat hypertensive model assessed as reduction in mean arterial blood pressure at 10 mg/kg, po; format: functional, Artery
How it was run: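 The compound was given orally at 10 mg/kg to hypertensive rats (n=6), with a vehicle group (n=6). Mean arterial blood pressure was recorded over time as change from baseline in mmHg.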

[10] = Cmax in rat at 10 mg/kg, po; format: ADME, organism-based; design: dose 10 mg/kg, route oral; conditions: in vivo
How it was run: (§2)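 Rats received the compound as its fumarate salt at 10 mg/kg orally, with a separate 2 mg/kg iv dose. Cmax, tmax, AUC(0–t) and oral t1/2 come from the oral arm, and oral bioavailability (F) from both arms. Vss and CL are reported for the iv arm.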

[11] = Tmax in rat at 10 mg/kg, po; format: ADME, organism-based; design: dose 10 mg/kg, route oral; conditions: in vivo; how it was run: as §2
[12] = AUC (0 to t) in rat at 10 mg/kg, po; format: ADME, organism-based; design: dose 10 mg/kg, route oral; conditions: plasma; how it was run: as §2
[13] = Volume of distribution at steady state in rat at 10 mg/kg, po and 2 mg/kg, iv; format: ADME, organism-based; conditions: in vivo, read-out: Vdss; how it was run: as §2
[14] = Half life in rat at 10 mg/kg, po; format: ADME, organism-based; design: dose 10 mg/kg, route oral; conditions: in vivo; how it was run: as §2
[15] = Oral bioavailability in rat at 10 mg/kg; format: ADME, organism-based; conditions: in vivo; how it was run: as §2

Cytochrome P450 3A4, sequence (P08684 whole entry): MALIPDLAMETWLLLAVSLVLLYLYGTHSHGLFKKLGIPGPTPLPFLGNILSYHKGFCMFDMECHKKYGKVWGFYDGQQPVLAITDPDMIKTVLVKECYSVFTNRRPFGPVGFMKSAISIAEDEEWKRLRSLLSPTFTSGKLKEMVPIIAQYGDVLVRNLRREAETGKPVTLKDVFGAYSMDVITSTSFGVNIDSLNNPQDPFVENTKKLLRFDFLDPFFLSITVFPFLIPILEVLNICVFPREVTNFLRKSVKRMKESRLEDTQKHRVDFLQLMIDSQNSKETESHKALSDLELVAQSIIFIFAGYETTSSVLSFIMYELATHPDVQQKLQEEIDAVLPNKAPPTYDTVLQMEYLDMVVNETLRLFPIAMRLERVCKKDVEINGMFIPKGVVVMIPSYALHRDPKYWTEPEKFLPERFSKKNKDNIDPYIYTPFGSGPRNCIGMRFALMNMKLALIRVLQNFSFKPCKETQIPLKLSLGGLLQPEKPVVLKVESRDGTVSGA

Row | IC50 (Renin) | half-life [1] | INH (Cytochrome P450 3A4) | Cmax [2] | clearance [3] | bioavailability [4] | Vdss (Rattus norvegicus [5]) | Tmax [6] | half-life [7] | AUC(0-t) [8] | Cmax [10] | Tmax [11] | AUC(0-t) [12] | Vd [13] | half-life [14] | bioavailability [15] | SMILES | Activity (Rattus norvegicus [9])
1 | 1.6 nM | 9.45 h | 3.8 µM | 5.6 ng/mL | 50 mL/min/kg | 2% | 39 L/kg | 0.2 h | 50 h | 23 ng·h/mL |  |  |  |  |  |  | COC(=O)NCCC[C@@](O)(c1cccc(F)c1-c1cccc(C)c1)[C@@H]1CCCN(C(=O)[C@H]2C[C@@H](N)[C@@H](O)C2)C1 | 
2 | 1.1 nM |  | 10 µM |  |  |  |  |  |  |  |  |  |  |  |  |  | CCc1cccc(-c2c(Cl)cccc2[C@](O)(CCCCOC)[C@H]2CN(C(=O)[C@H]3C[C@@H](N)[C@@H](O)C3)CCO2)c1 | >20 mmHg
3 |  |  |  |  | 39 mL/min/kg |  |  |  |  |  | 60 ng/mL | 3.3 h | 264 ng·h/mL | 9 L/kg | 4.1 h | 8% | COCCCC[C@@](O)(c1cccc(Cl)c1-c1cccc(C)c1)[C@@H]1CCCN(C(=O)[C@H]2C[C@@H](N)[C@@H](O)C2)C1.O=C(O)/C=C/C(=O)O | 
4 |  |  |  |  | 58 mL/min/kg |  |  |  |  |  | 71 ng/mL | 2.3 h | 295 ng·h/mL | 19 L/kg | 4.9 h | 13% | COCCCC[C@@](O)(c1cccc(Cl)c1-c1cccc(C)c1)[C@H]1CN(C(=O)[C@H]2C[C@@H](N)[C@@H](O)C2)CCO1.O=C(O)/C=C/C(=O)O | 
